# Laboratory results taken from ChEMBL document CHEMBL2034944, “Cytotoxic and anti-inflammatory triterpenoids from Toona ciliata” (J Nat Prod, 2012).
# pIC50: −log10 of the molar value.
# Assays:
# Type in all cases: functional, cell-based
# [1] = test system: KB; test: Cytotoxicity against human KB cells after 48 hrs by MTT assay
# Outline: (§1)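 MTT assay; cells grown in RPMI-1640 or DMEM with 10% FBS, 37 °C, 5% CO2. Adherent cells allowed to attach 12 h before dosing; suspension cells seeded just before dosing at 1 × 10^5 cells/mL. Exposure at 0.1, 1, 10, 100 and 500 μM in triplicate for 48 h. 5-fluorouracil and doxorubicin as positive controls. IC50 by Reed and Muench method.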
# [2] = test system: MCF7; test: Cytotoxicity against human MCF7 cells after 48 hrs by MTT assay; settings: MCF7, 48 h; outline: as §1
# [3] = test system: K562; test: Cytotoxicity against human K562 cells after 48 hrs by MTT assay; settings: K562, 48 h; outline: as §1
# [4] = test system: SMMC-7721; test: Cytotoxicity against human SMMC7721 cells after 48 hrs by MTT assay; settings: SMMC-7721, 48 h; outline: as §1
# [5] = Cytotoxicity against human KB/VCR cells after 48 hrs by MTT assay; outline: as §1
# [6] = Cytotoxicity against multidrug-resistant human MCF7/ADR cells after 48 hrs by MTT assay; settings: NCI/ADR-RES; outline: as §1
# [7] = test system: RAW264.7; test: Antiinflammatory activity in mouse RAW264.7 cells assessed as inhibition of LPS-induced nitric oxide production pretreated for 2 hrs before LPS challenge measured after 18 hrs by Griess method
# Outline: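 RAW 264.7 mouse macrophages in RPMI 1640 with 10% heat-inactivated FBS, penicillin/streptomycin, 37 °C, 5% CO2. Seeded 1 × 10^5 per well, 24 h, then pretreated 2 h with compounds at 40, 20, 10, 5, 2.5 μM (DMSO ≤0.1% final). LPS 2 μg/mL for 18 h. Supernatant nitrite read with Griess reagent at 540 nm against NaNO2 standard curve; n = 4; IC50.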
Compound,pIC50 [1],pIC50 [2],pIC50 [3],pIC50 [4],pIC50 [5],pIC50 [6],pIC50 [7]
O=c1[nH]cc(F)c(=O)[nH]1 [FLUOROURACIL],5.17,< 4.00,5.68,< 4.00,4.48,< 4.00,–
C=C1[C@@H]([C@@]2(C)C=CC(=O)C(C)(C)[C@@H]2CC(=O)OC)[C@@H](OC(C)=O)[C@H](OC(C)=O)[C@@]2(C)[C@H](C3=CC(=O)OC3O)C[C@H]3O[C@]132 (stereo partly specified),–,–,–,–,–,–,4.41
CC(=O)O[C@@H]1C[C@H]2C(C)(C)C(=O)C=C[C@]2(C)[C@H]2[C@H](O)C[C@]3(C)C(=CC[C@H]3[C@H]3CO[C@@H](C(C)(C)O)[C@H](O)C3)[C@@]21C [TOONACILIATAVARIN B],< 4.30,< 4.30,< 4.30,< 4.30,< 4.30,< 4.30,5.10
CC(C)(O)[C@@H]1OC[C@H]([C@@H]2CC=C3[C@]4(C)C(=O)C[C@H]5C(C)(C)C(=O)C=C[C@]5(C)[C@H]4[C@H](O)C[C@]32C)C[C@H]1O [TOONACILIATAVARIN A],< 4.30,< 4.30,< 4.30,< 4.30,< 4.30,< 4.30,5.03
C=C1[C@@H]([C@@]2(C)C=CC(=O)C(C)(C)[C@@H]2CC(=O)OC)[C@H](OC(C)=O)[C@H](OC(C)=O)[C@@]2(C)[C@H](C3=CCOC3=O)C[C@H]3O[C@]132,< 4.30,< 4.30,< 4.30,< 4.30,< 4.30,< 4.30,4.68
CC1(C)C(=O)C=C[C@]2(C)C3=CC[C@@]4(C)[C@H](C5=CC(=O)OC5O)C[C@H]5O[C@]54[C@]3(C)C(=O)C[C@@H]12 (stereo partly specified) [TOONACILIATAVARIN F],< 4.30,< 4.30,< 4.30,< 4.30,< 4.30,< 4.30,4.54
C[C@@H]1C[C@H]2[C@@H]3CCC4=CC(=O)C=C[C@]4(C)[C@@]3(F)[C@@H](O)C[C@]2(C)[C@@]1(O)C(=O)CO [DEXAMETHASONE],–,–,–,–,–,–,6.01
COc1cccc2c1C(=O)c1c(O)c3c(c(O)c1C2=O)C[C@@](O)(C(=O)CO)C[C@@H]3O[C@H]1C[C@H](N)[C@H](O)[C@H](C)O1 [DOXORUBICIN],–,–,–,–,6.35,< 4.30,–
C[C@@H]([C@@H](O)[C@H](O)[C@H](O)C(C)(C)O)[C@@H]1CC[C@]2(C)C3=CC[C@H]4C(C)(C)C(=O)CC[C@]4(C)[C@H]3CC[C@@]12C,4.99,4.77,4.95,4.71,4.49,4.65,–
CC1(C)OC[C@H]([C@@H]2CC[C@]3(C)C4=CC[C@H]5C(C)(C)[C@@H](O)CC[C@]5(C)[C@H]4CC[C@@]23C)C[C@@H](O)[C@@H]1O [TOONACILIATAVARIN D],4.40,< 4.30,4.37,4.50,< 4.30,< 4.30,4.48
CC(=O)O[C@@H]1C[C@H]2C(C)(C)C(=O)C=C[C@]2(C)[C@H]2[C@H](O)C[C@]3(C)C(=CC[C@H]3[C@H]3COC(C)(C)[C@@H](O)[C@H](O)C3)[C@@]21C [TOONACILIATAVARIN C],< 4.30,< 4.30,< 4.30,< 4.30,< 4.30,< 4.30,4.96
CC1(C)C(=O)C=C[C@]2(C)C3=CC[C@@]4(C)[C@H](C5=CC(O)OC5=O)C[C@H]5O[C@]54[C@]3(C)C(=O)C[C@@H]12 (stereo partly specified) [TOONACILIATAVARIN G],< 4.30,< 4.30,< 4.30,< 4.30,< 4.30,< 4.30,4.82
C=C1[C@@H]([C@@]2(C)C=CC(=O)C(C)(C)[C@@H]2CC(=O)OC)[C@@H](OC(C)=O)[C@H](OC(C)=O)[C@@]2(C)[C@H](C3=CC(O)OC3=O)C[C@H]3O[C@]132 (stereo partly specified),–,–,–,–,–,–,4.38
